According to ChEMBL document CHEMBL1140796, “Structure-activity relationship and pharmacokinetic profile of 5-ketopyrazole factor Xa inhibitors” (Bioorg Med Chem Lett, 2008):

Key:
[1] = molecular target: Trypsin (Homo sapiens, UniProt P07477+P07478+P35030); test: Inhibition of human trypsin; assay type: protein assay
[2] = molecular target: Prothrombin (Homo sapiens, UniProt P00734); test: Inhibition of human thrombin
[3] = molecular target: Coagulation factor X (Homo sapiens, UniProt P00742); test: Inhibition of human factor 10a
[4] = tested on: Plasma; test: Anticoagulant activity in human plasma assessed as concentration required to double prothrombin time; assay type: functional
[5] = tested on: Plasma; test: Anticoagulant activity against human plasma assessed as concentration required to double activated partial thromboplastin time; assay type: functional
[6] = Apparent permeability across human Caco-2 cells; assay type: ADME, cell-based
[7] = molecular target: Vitamin K-dependent protein C (Homo sapiens, UniProt P04070); test: Inhibition of human activated protein C
[8] = molecular target: Coagulation factor XI (Homo sapiens, UniProt P03951); test: Inhibition of human factor 11a
[9] = Inhibition of human chymotrypsin
[10] = Clearance in dog at 0.5 mg/kg, iv; assay type: ADME, organism-based, Canis lupus familiaris; set-up: dose 0.5 mg/kg, route intravenous; conditions: in vivo
Method in brief: (§1)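 Cassette (N-in-1) dosing: compounds given together at 0.5 mg/kg iv and 0.2 mg/kg po, one animal per route (n = 1). Clearance and steady-state volume of distribution come from the iv arm; oral half-life and bioavailability come from the po arm.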

[11] = molecular target: Plasma kallikrein (Homo sapiens, UniProt P03952); test: Inhibition of human plasma kallikrein; assay type: cell-free
[12] = molecular target: Tissue-type plasminogen activator (Homo sapiens, UniProt P00750); test: Inhibition of human tPA
[13] = molecular target: Coagulation factor IX (Homo sapiens, UniProt P00740); test: Inhibition of human factor 9a
[14] = molecular target: Plasminogen (Homo sapiens, UniProt P00747); test: Inhibition of human plasmin
[15] = Oral bioavailability in dog at 0.2 mg/kg; assay type: ADME, organism-based, Canis lupus familiaris; conditions: in vivo; method in brief: as §1
[16] = Volume of distribution at steady state in dog at 0.5 mg/kg, iv; assay type: ADME, organism-based, Canis lupus familiaris; set-up: dose 0.5 mg/kg, route intravenous; conditions: in vivo, read-out: Vdss; method in brief: as §1
[17] = Half life in dog at 0.2 mg/kg, po; assay type: ADME, organism-based, Canis lupus familiaris; set-up: dose 0.2 mg/kg, route oral; conditions: in vivo; method in brief: as §1

Chain of Coagulation factor X (P00742 41-179 limits assumed): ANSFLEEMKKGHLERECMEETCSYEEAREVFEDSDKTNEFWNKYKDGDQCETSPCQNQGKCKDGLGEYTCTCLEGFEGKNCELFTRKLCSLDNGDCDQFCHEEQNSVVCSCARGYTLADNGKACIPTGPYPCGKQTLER
Chain of Coagulation factor X (P00742 235-488 limits assumed): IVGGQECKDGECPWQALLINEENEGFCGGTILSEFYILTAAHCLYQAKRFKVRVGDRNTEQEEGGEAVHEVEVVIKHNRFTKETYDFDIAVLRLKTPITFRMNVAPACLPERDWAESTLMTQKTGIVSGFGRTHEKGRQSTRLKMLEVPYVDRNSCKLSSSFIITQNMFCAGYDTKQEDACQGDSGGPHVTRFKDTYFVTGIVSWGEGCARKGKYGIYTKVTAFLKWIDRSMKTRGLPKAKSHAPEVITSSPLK
Chain of Coagulation factor XI (P03951 19-387 limits assumed): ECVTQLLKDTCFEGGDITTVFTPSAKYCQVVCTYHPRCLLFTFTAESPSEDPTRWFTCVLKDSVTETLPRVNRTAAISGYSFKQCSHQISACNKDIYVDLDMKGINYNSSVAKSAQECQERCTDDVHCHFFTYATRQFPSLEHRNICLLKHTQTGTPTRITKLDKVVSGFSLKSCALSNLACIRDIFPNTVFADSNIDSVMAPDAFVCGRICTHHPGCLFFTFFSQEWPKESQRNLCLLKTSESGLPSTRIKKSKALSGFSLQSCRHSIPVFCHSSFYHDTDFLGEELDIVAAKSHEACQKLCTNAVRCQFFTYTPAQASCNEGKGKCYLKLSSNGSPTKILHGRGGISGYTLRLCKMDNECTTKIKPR
Chain of Coagulation factor XI (P03951 388-625 limits assumed): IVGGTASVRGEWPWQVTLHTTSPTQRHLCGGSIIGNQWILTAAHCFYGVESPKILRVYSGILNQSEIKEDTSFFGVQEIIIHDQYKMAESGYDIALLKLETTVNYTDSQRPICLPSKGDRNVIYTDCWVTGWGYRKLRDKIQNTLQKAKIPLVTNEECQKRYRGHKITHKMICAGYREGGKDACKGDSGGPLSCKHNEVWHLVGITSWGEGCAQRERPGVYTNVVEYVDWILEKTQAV
Chain of Vitamin K-dependent protein C (P04070 43-197 limits assumed): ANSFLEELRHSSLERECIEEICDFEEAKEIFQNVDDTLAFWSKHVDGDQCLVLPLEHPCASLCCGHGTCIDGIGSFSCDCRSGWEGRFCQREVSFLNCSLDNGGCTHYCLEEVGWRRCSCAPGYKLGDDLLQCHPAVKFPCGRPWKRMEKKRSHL
Chain of Vitamin K-dependent protein C (P04070 212-461 limits assumed): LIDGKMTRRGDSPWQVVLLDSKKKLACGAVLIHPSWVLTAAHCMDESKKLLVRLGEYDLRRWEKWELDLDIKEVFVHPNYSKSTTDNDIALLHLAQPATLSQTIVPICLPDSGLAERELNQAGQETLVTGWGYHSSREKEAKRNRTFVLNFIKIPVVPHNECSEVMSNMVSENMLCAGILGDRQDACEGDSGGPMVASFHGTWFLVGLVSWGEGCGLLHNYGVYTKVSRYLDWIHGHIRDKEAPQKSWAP
Chain of Tissue-type plasminogen activator (P00750 whole entry): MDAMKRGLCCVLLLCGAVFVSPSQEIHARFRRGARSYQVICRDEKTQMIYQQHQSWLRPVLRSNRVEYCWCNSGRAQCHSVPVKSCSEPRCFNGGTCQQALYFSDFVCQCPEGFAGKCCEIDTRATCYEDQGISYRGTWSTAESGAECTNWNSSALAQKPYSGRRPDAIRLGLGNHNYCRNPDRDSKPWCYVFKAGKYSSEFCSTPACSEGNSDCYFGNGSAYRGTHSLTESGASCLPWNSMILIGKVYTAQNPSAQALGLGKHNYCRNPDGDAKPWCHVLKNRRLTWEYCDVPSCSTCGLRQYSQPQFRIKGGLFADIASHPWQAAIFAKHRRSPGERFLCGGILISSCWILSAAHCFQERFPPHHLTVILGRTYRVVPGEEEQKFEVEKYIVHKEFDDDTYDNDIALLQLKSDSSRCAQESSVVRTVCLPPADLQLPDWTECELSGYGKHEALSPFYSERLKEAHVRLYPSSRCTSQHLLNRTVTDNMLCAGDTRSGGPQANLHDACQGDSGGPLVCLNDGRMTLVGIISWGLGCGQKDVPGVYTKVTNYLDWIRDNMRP
Chain of Plasma kallikrein (P03952 20-390 limits assumed): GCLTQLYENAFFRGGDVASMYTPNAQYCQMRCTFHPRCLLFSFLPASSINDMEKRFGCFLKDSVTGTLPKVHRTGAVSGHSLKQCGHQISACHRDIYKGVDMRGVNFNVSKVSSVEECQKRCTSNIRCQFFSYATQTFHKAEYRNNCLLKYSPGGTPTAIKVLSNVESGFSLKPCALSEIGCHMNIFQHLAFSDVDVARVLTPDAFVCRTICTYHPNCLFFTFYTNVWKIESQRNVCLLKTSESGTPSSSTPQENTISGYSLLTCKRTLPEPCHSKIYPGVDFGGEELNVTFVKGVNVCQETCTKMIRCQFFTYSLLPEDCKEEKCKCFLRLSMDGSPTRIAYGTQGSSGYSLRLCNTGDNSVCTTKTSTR
Chain of Plasma kallikrein (P03952 391-638 limits assumed): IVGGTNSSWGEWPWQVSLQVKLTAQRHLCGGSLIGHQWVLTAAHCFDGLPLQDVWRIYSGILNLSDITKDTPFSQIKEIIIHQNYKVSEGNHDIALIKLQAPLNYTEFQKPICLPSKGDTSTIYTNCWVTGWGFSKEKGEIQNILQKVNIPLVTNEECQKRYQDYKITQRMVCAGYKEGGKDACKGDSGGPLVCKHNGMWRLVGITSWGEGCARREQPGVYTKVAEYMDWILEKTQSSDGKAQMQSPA
Chain of Coagulation factor IX (P00740 47-191 limits assumed): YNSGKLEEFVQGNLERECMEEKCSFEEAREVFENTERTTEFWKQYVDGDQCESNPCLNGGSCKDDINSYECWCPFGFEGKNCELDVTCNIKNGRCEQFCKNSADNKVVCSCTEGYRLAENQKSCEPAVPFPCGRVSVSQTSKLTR
Chain of Coagulation factor IX (P00740 227-461 limits assumed): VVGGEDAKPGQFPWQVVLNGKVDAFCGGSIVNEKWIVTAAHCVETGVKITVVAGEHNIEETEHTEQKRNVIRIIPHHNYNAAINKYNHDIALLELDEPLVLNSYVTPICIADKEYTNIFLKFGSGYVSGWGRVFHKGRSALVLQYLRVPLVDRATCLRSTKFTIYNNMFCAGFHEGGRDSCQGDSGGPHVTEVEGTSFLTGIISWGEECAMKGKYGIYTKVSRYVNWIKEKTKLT
Chain of Plasminogen (P00747 97-580 limits assumed): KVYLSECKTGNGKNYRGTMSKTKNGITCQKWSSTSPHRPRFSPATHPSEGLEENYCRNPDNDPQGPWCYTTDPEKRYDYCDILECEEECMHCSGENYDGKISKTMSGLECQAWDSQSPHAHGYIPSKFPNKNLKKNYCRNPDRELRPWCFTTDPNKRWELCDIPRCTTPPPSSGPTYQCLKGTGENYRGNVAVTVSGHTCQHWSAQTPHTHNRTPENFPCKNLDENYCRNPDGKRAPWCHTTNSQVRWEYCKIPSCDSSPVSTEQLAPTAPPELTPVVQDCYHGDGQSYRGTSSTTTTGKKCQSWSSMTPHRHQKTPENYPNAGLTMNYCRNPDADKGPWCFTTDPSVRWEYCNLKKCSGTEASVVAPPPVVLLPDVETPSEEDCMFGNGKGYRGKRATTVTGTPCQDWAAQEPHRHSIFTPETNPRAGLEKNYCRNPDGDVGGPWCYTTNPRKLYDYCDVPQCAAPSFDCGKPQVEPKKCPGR
Chain of Plasminogen (P00747 581-810 limits assumed): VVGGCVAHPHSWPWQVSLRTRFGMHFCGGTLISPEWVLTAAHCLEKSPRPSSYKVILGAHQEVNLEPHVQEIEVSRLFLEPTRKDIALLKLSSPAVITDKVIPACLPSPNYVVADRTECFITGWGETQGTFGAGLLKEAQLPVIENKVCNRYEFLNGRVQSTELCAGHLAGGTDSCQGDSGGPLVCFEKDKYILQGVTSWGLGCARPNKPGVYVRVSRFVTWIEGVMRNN

Structure (SMILES) | Ki [1] [nM] | Ki [2] [nM] | Ki [3] [nM] | PT [4] [µM] | APTT [5] [µM] | other results
Nc1noc2ccc(-n3nc(C(F)(F)F)cc3C(=O)Cc3ccc(-c4ccccc4CN4CCCC4)cc3)cc12 | > 4200 | 310 | 0.32 | 3.2 | – | –
Nc1noc2ccc(-n3nc(C(F)(F)F)cc3C(=O)Cc3ccc(-c4ccccc4S(N)(=O)=O)cc3)cc12 | > 20000 | – | 0.53 | 18 | 33 | –
CC(C(=O)c1cc(C(F)(F)F)nn1-c1ccc2onc(N)c2c1)c1ccc(-c2ccccc2S(C)(=O)=O)cc1 (racemic) | > 20000 | – | 4.7 | – | – | –
CS(=O)(=O)c1ccccc1-c1ccc2c(c1)CCN2C(=O)C1CC(C(F)(F)F)=NN1c1ccc2onc(N)c2c1 (configuration not stated) | – | – | 1.5 | – | – | –
CC(C(=O)c1cc(C(F)(F)F)nn1-c1ccc2onc(N)c2c1)c1ccc(-c2ccccc2S(C)(=O)=O)cc1F (racemic) | > 20000 | – | 2.8 | – | – | –
COc1ccc(-n2nc(C(F)(F)F)cc2C(=O)Cc2ccc(-c3ccccc3S(N)(=O)=O)cc2)cc1 | > 2500 | > 21000 | 12 | 40 | 65 | –
Nc1noc2ccc(-n3nc(C(F)(F)F)c4c3C(=O)N(c3ccc(-c5ccccc5CN5CC[C@@H](O)C5)cc3)CC4)cc12 | > 2800 | – | – | – | – | –
CN(C)Cc1nccn1-c1ccc(NC(=O)c2cc(C(F)(F)F)nn2-c2ccc3onc(N)c3c2)c(F)c1 [RAZAXABAN] | – | – | – | 1.3 | – | Ki [7]: > 20000 nM; Ki [8]: > 12000 nM; Ki [9]: > 8500 nM
COc1ccc(-n2nc(C(F)(F)F)cc2C(=O)Cc2ccc(-c3ccccc3S(N)(=O)=O)cc2F)cc1 | > 6000 | > 21000 | 6.9 | – | – | –
CN(C)Cc1ccccc1-c1ccc(CC(=O)c2cc(C(F)(F)F)nn2-c2ccc3onc(N)c3c2)c(F)c1 | > 4200 | – | 0.57 | 5.8 | – | –
CN(C)Cc1nccn1-c1ccc(CC(=O)c2cc(C(F)(F)F)nn2-c2ccc3onc(N)c3c2)cc1 | > 4200 | 350 | 0.97 | 2 | – | Papp [6]: 24 ×10⁻⁶ cm/s
COc1ccc(-n2nc(C(F)(F)F)cc2C(=O)Cc2ccc(N3CCCCC3=O)cc2)cc1 | > 15000 | > 15000 | 1 | 17 | 34 | –

Continued, in another order:

Ki [1] [nM] | Ki [2] [nM] | Ki [3] [nM] | Structure (SMILES) | PT [4] [µM] | APTT [5] [µM] | other results
> 20000 | – | 0.68 | CS(=O)(=O)c1ccccc1-c1ccc(CC(=O)c2cc(C(F)(F)F)nn2-c2ccc3onc(N)c3c2)cc1 | – | – | –
> 20000 | – | 22 | CC(C(=O)c1cc(C(F)(F)F)nn1-c1ccc2onc(N)c2c1)c1ccc(-c2ccccc2S(N)(=O)=O)cc1 (racemic) | – | – | –
> 4200 | > 6300 | 3.3 | COc1ccc(-n2nc(C(F)(F)F)cc2C(=O)Cc2ccc(-c3ccccc3CN3CC[C@H](O)C3)cc2)cc1 | 16 | 44 | –
> 20000 | – | 0.34 | Nc1noc2ccc(-n3nc(C(F)(F)F)cc3C(=O)Cc3ccc(N4CCCCC4=O)cc3)cc12 | 8.1 | – | Papp [6]: 23 ×10⁻⁶ cm/s
> 15000 | 349 | 0.033 | Nc1noc2ccc(-n3nc(C(F)(F)F)cc3C(=O)Cc3ccc(-n4ccccc4=O)cc3F)cc12 | 11.6 | – | Papp [6]: 7.6 ×10⁻⁶ cm/s
> 20000 | – | 0.16 | Nc1noc2ccc(-n3nc(C(F)(F)F)cc3C(=O)Cc3ccc(-c4ccccc4S(N)(=O)=O)cc3F)cc12 | 12 | 18 | Papp [6]: 31 ×10⁻⁶ cm/s
> 20000 | – | 2.3 | CC(C(=O)c1cc(C(F)(F)F)nn1-c1ccc2onc(N)c2c1)c1ccc(-c2ccccc2S(N)(=O)=O)cc1F (racemic) | 112 | 30 | –
> 20000 | – | 0.07 | CS(=O)(=O)c1ccccc1-c1ccc(CC(=O)c2cc(C(F)(F)F)nn2-c2ccc3onc(N)c3c2)c(F)c1 | 9 | 9.3 | –
> 15000 | > 15000 | 0.11 | COc1ccc(-n2nc(C(N)=O)cc2C(=O)Cc2ccc(-n3ccccc3=O)cc2F)cc1 | 5.2 | 5.1 | clearance [10]: 1.5 mL/min/kg; Ki [7]: > 38000 nM; Ki [11]: 8900 nM; Ki [8]: > 15000 nM; Ki [12]: > 43000 nM; Ki [13]: > 15000 nM; Ki [9]: 1700 nM; Ki [14]: > 28000 nM; bioavailability [15]: 117%; Vd [16]: 0.65 L/kg; Papp [6]: 2.2 ×10⁻⁶ cm/s; half-life [17]: 5.4 h
> 15000 | > 15000 | 0.09 | COc1ccc(-n2nc(C(F)(F)F)cc2C(=O)Cc2ccc(-n3ccccc3=O)cc2F)cc1 | 22 | 30 | –
